# Activity calls are given as the source filed them. The rule behind the calls is not given here.
# Key:
# [1] = Inhibition of tubulin polymerization after 20 mins by spectrophotometry
# Method in brief: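 Tubulin 10 μM in 0.8 M monosodium glutamate, pH 6.6, preincubated 15 min at 30 °C with varying drug, chilled on ice. GTP added to 0.4 mM, turbidity at 350 nm followed 20 min at 30 °C. Extent of assembly measured; IC50 ± SD.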
# M14 [2] = experiment: Cytotoxicity against human M14 cells at 10 to 200 nM by MTT assay; type: functional, cell-based; details: TDE = time-dependent effect
# Method in brief: (§1)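 MTT assay. Seeded 10^5 cells/well, compound added after 24 h at 10, 30, 50, 100, 150, 200 nM for 24 or 48 h. MTT 1 mg/mL, 2 h at 37 °C in dark, formazan dissolved in DMSO, read at 550 nm. Triplicate; 0.5% DMSO control.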
# MCF7 [3] = experiment: Selectivity index, ratio of IC50 for HUVEC to IC50 for human MCF7 cells
# Method in brief: (§2)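 Selectivity index: IC50 in the named nontransformed line divided by IC50 in MCF-7 cells.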
# HEK293 [4] = experiment: Cytotoxicity against HEK293 cells assessed as effect on cell morphology at 300 nM after 48 hrs by time-lapse microscopy; type: cell-based; details: human, hek293, 48 h, 0.3 µM
# Method in brief: (§3)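 Morphology of HEK and M14 cells followed by time-lapse microscopy in 96-well plates at 37 °C, 5% CO2, with images captured every hour over 48 h.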
# M14 [5] = experiment: Cytotoxicity against human M14 cells after 48 hrs by MTT assay; type: functional, cell-based; method in brief: as §1
# HCT-116 [6] = experiment: Antiproliferative activity against human HCT116 cells expressing mismatch repair gene MLH1 complemented with chromosome 3 assessed as cell proliferation at 0.5 uM after 24 hrs by MTT assay relative to control; type: functional; details: HCT-116, 24 h, read-out: Activity
# Method in brief: (§4)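 HeLa and HCT116/chr3 cells grown at 37 °C, 5% CO2 in D-MEM with 10% fetal calf serum (HCT116/chr3 medium plus 500 μg/mL G418). Seeded 1 × 10^3 cells/well, treated 24 h later for 24 h from 10 mM DMSO stock; 1% DMSO solvent control. Quadruplicate, repeated three times; given as % of control ± SD.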
# Homo sapiens = species on record: Homo sapiens; experiment: Selectivity index, ratio of IC50 for HSMC to IC50 for human MCF7; method in brief: as §2
# [7] = Growth inhibition of mouse J774.1 cells at 300 nM after 48 hrs by MTT assay relative to control; type: cell-based; details: read-out: GI
# A10 = experiment: Growth inhibition of rat A10 cells; type: cell-based
# Method in brief: (§5)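 Human aortic smooth muscle, PtK2 kidney epithelial, rat A10 aortic smooth muscle and HUVEC lines grown as the supplier recommends, under 5% CO2.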
# HCT-116 [8] = experiment: Antiproliferative activity against human HCT116 cells expressing mismatch repair gene MLH1 complemented with chromosome 3 assessed as cell proliferation at 1 uM after 24 hrs by MTT assay relative to control; type: functional; details: HCT-116, 24 h, read-out: Activity; method in brief: as §4
# HEK293 [9] = experiment: Cytotoxicity against HEK293 cells after 48 hrs by MTT assay; type: cell-based, Homo sapiens; details: human, hek293, 48 h; method in brief: as §1
# HUVEC = experiment: Growth inhibition of HUVEC; type: cell-based; details: Homo sapiens; method in brief: as §5
# Saccharomyces cerevisiae [10] = experiment: Toxicity in Saccharomyces cerevisiae assessed as growth inhibition at first dilution at 20 uM after 3 days; type: organism-based; details: in vivo, 72 h
# Method in brief: (§6)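 S. cerevisiae BY4741 grown at 28 °C in minimal SD medium with 2% glucose. Exponential culture (5 × 10^6 cells/mL) exposed 18 h at 28 °C to compound at 20 μM, washed, resuspended in SD, serially diluted 10-fold, incubated overnight. Spotted onto YPD plates; growth scored by dilution reached after 3 days at 28 °C.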
# MCF7 [11] = experiment: Selectivity index, ratio of IC50 for rat A10 cells to IC50 for human MCF7 cells; type: functional; method in brief: as §2
# MCF7 [12] = experiment: Growth inhibition of human MCF7 cells after 48 hrs by sulforhodamine B assay; type: functional, cell-based; details: MCF7, 48 h
# [13] = Growth inhibition of HSMC; type: cell-based; details: Homo sapiens; method in brief: as §5
# [14] = Growth inhibition of Potorous tridactylus PtK2 cells; type: cell-based; method in brief: as §5
# U-937 [15] = experiment: Cytotoxicity against human U937 cells at 10 to 200 nM by MTT assay; type: functional, cell-based; details: TDE = time-dependent effect; method in brief: as §1
# MCF7 [16] = experiment: Selectivity index, ratio of IC50 for Potorous tridactylus PtK2 cells to IC50 for human MCF7 cells; type: functional; method in brief: as §2
# U-937 [17] = experiment: Cytotoxicity against human U937 cells after 48 hrs by MTT assay; type: functional, cell-based; method in brief: as §1
# M14 [18] = experiment: Cytotoxicity against human M14 cells assessed as effect on cell morphology at 300 nM after 48 hrs by time-lapse microscopy; type: functional, cell-based; method in brief: as §3
# Bos taurus = species on record: Bos taurus; experiment: Inhibition of [3H]colchicine binding to bovine tubulin at 5 uM after 10 mins by DEAE-cellulose filter method
# HeLa [19] = experiment: Antiproliferative activity against human HeLa cells assessed as cell proliferation at 1 uM after 24 hrs by MTT assay relative to control; type: functional; details: read-out: Activity; method in brief: as §4
# HEK293 [20] = experiment: Cytotoxicity against HEK293 cells at 10 to 200 nM by MTT assay; type: cell-based; details: human, hek293, 0.2 µM; TDE = time-dependent effect; method in brief: as §1
# HeLa [21] = experiment: Antiproliferative activity against human HeLa cells assessed as cell proliferation at 0.5 uM after 24 hrs by MTT assay relative to control; type: functional; details: read-out: Activity; method in brief: as §4
# Saccharomyces cerevisiae [22] = experiment: Toxicity in Saccharomyces cerevisiae assessed as growth inhibition at second dilution at 20 uM after 3 days; type: organism-based; details: in vivo, 72 h; method in brief: as §6
structure (smiles),measurement,setting,value
CCOC(=O)c1[nH]c2ccccc2c1Cc1cc(OC)c(OC)c(OC)c1,IC50,[1],5400 nM
COc1cc(Sc2c[nH]c3ccc(Br)cc23)cc(OC)c1OC,Activity,M14 [2],tde
same,Ratio IC50,MCF7 [3],9.3
same,Activity,HEK293 [4],Toxic
same,Activity,M14 [5],Dose-dependent effect
same,IC50,"M14 [5]; M14, 48 h",194 nM
same,growth at 0.5 µM,HCT-116 [6],60%
same,Ratio IC50,Homo sapiens,7
same,"inhibition at 48 h, 0.3 µM",[7],20%
same,IC50,A10,210 nM
same,growth at 1 µM,HCT-116 [8],60%
same,Activity,HEK293 [9],Dose-dependent effect
same,IC50,HUVEC,400 nM
same,Activity,Saccharomyces cerevisiae [10],Toxic
same,Ratio IC50,MCF7 [11],4.9
same,IC50,MCF7 [12],43 nM
same,IC50,[13],300 nM
same,IC50,[14],230 nM
same,Activity,U-937 [15],tde
same,Ratio IC50,MCF7 [16],5.3
same,Activity,U-937 [17],Dose-dependent effect
same,IC50,"U-937 [17]; U-937, 48 h",100 nM
same,Activity,M14 [18],Active
same,inhibition,Bos taurus,65%
same,growth at 1 µM,HeLa [19],56%
same,IC50,[1],1600 nM
same,Activity,HEK293 [20],tde
same,growth at 0.5 µM,HeLa [21],47%
same,Activity,Saccharomyces cerevisiae [22],Non-toxic
CCOC(=O)c1[nH]c2ccc(Cl)cc2c1C(=O)C(=O)c1cc(OC)c(OC)c(OC)c1,IC50,[1],> 40000 nM
CCOC(=O)c1cccn1Cc1cc(OC)c(OC)c(OC)c1,IC50,[1],> 40000 nM
COC(=O)c1[nH]c2ccc(OC)cc2c1S(=O)(=O)c1cc(OC)c(OC)c(OC)c1,IC50,[1],> 40000 nM
CCOC(=O)c1[nH]c2ccccc2c1C(=O)c1cc(OC)c(OC)c(OC)c1,IC50,MCF7 [12],80 nM
same,inhibition,Bos taurus,51%
same,IC50,[1],2600 nM
CCOC(=O)c1cccn1C(=O)c1cc(OC)c(OC)c(OC)c1,IC50,MCF7 [12],> 2500 nM
same,IC50,[1],32000 nM
COc1ccc2[nH]cc(Sc3cc(OC)c(OC)c(OC)c3)c2c1,IC50,MCF7 [12],22 nM
same,inhibition,Bos taurus,61%
same,IC50,[1],4100 nM
CCOC(=O)c1[nH]c2ccc(Cl)cc2c1Sc1cc(OC)c(OC)c(OC)c1,inhibition,Bos taurus,53%
same,IC50,[1],2200 nM
COC(=O)c1[nH]c2ccc(Cl)cc2c1C(=O)c1cc(OC)c(OC)c(OC)c1,IC50,MCF7 [12],30 nM
same,inhibition,Bos taurus,61%
same,IC50,[1],1600 nM
COC(=O)c1[nH]c2ccc(Cl)cc2c1Cc1cc(OC)c(OC)c(OC)c1,IC50,MCF7 [12],87 nM
same,inhibition,Bos taurus,49%
same,IC50,[1],1700 nM
CCOC(=O)c1c(CC)c(CC)c(C)n1Cc1cc(OC)c(OC)c(OC)c1,IC50,[1],> 40000 nM
CC(=O)O[C@H]1C(=O)[C@@]2(C)[C@H]([C@H](OC(=O)c3ccccc3)[C@]3(O)C[C@H](OC(=O)[C@H](O)[C@@H](NC(=O)c4ccccc4)c4ccccc4)C(C)=C1C3(C)C)[C@]1(OC(C)=O)CO[C@@H]1C[C@@H]2O [PACLITAXEL],IC50,HUVEC,7 nM
same,IC50,[13],6 nM
same,IC50,[14],21 nM
COc1cc(Cc2c[nH]c3ccccc23)cc(OC)c1OC,IC50,[1],28000 nM
COc1cc(C(=O)c2c[nH]c3ccc(Cl)cc23)cc(OC)c1OC,IC50,MCF7 [12],53 nM
same,inhibition,Bos taurus,44%
same,IC50,[1],2500 nM
CCOC(=O)c1c(C)cc(C)n1Cc1cc(OC)c(OC)c(OC)c1,IC50,[1],> 40000 nM
CCOC(=O)c1[nH]c2ccc(OC)cc2c1C(=O)c1cc(OC)c(OC)c(OC)c1,IC50,MCF7 [12],90 nM
same,inhibition,Bos taurus,49%
same,IC50,[1],2600 nM
COC(=O)c1[nH]c2ccccc2c1C(=O)c1cc(OC)c(OC)c(OC)c1,IC50,MCF7 [12],33 nM
same,inhibition,Bos taurus,49%
same,IC50,[1],2700 nM
CCOC(=O)c1[nH]c2ccc(Cl)cc2c1Cc1cc(OC)c(OC)c(OC)c1,IC50,MCF7 [12],230 nM
same,inhibition,Bos taurus,39%
same,IC50,[1],2500 nM
CCOC(=O)c1[nH]c2ccc(OC)cc2c1C(O)c1cc(OC)c(OC)c(OC)c1 (configuration not stated),IC50,[1],> 40000 nM
